Source: ChEMBL document CHEMBL1140884, “Oligodeoxyribonucleotide-based antagonists for Toll-like receptors 7 and 9” (2009)
Activity calls are given as the source filed them. The calls are words filed in the database; no cut-off is given here.

Experiments:
[1] = target: T1, Toll-like receptor 9 (Mus musculus) (UniProt Q9EQU3); experiment: Agonist activity at mouse TLR9 expressed in HEK293 cells assessed as activation of NF-kappaB at 10 ug/mL by SEAP reporter gene assay; assay type: functional, cell-based
T1 sequence (whole entry): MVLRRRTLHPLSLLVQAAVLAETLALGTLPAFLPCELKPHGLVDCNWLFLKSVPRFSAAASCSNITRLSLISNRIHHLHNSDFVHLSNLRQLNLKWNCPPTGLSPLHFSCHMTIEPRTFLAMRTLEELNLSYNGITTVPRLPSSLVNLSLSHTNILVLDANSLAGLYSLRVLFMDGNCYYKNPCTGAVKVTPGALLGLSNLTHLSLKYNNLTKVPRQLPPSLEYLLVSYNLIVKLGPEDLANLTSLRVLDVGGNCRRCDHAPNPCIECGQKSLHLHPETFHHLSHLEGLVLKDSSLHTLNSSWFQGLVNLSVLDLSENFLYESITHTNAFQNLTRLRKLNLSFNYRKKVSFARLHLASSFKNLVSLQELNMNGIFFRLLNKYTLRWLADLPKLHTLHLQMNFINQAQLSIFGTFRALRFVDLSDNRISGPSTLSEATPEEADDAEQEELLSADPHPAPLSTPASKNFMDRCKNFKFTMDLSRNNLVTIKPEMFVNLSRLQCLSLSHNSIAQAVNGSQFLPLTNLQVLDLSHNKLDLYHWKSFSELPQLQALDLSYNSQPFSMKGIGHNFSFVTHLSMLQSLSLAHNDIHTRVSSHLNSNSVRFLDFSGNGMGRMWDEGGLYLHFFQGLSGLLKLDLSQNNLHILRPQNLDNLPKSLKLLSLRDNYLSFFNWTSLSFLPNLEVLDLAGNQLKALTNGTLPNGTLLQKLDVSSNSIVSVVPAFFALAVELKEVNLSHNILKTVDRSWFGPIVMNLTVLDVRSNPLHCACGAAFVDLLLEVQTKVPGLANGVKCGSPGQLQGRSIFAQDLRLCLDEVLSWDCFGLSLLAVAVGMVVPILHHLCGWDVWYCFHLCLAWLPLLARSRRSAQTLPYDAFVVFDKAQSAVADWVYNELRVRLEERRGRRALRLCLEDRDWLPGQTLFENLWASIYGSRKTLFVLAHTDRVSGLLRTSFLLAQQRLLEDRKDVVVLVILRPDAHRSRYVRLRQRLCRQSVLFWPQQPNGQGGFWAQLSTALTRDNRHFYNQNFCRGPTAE
Summary of the method: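 HEK293 cells stably expressing mouse TLR9 were transiently transfected with a SEAP reporter for 6 h. Compounds were added at 10 µg/mL for 18 h. SEAP was read with Quanti-Blue substrate and expressed as fold change in NF-κB activity.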

[2] = target: T1, Toll-like receptor 9 (Mus musculus); experiment: Antagonist activity at TLR9 in mouse J774 cells assessed as inhibition of 5'-TCTGACRTTCT-X-TCTTRCAGTCT-3'-induced NF-kappaB activation pretreated for 30 mins; assay type: functional, cell-based
Summary of the method: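 J774 cells received antagonist at 5, 10 or 20 µg/mL either 30 min before, together with, or 30 min after TLR9 agonist (1 µg/mL). Nuclear extracts were prepared 1 h after agonist addition and NF-κB was assessed by EMSA.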

Mus musculus [3] = experiment: Inhibition of 5'-TCTGACRTTCT-X-TCTTRCAGTCT-3'-induced IL12 production in C57BL/6 mouse pretreated before up to 48 hrs of induction at 10 mg/kg, sc; assay type: functional, organism-based; set-up: dose 10 mg/kg
Summary of the method: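 C57BL/6 mice received antagonist or control 10 mg/kg sc, either with TLR9 agonist 0.25 mg/kg sc or up to 48 h before it. Serum IL-12 was measured 2 h after agonist. Two or three independent experiments; mean ± SEM, Student's t test versus PBS.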

Mus musculus [4] = experiment: Inhibition of 5'-TCTGACRTTCT-X-TCTTRCAGTCT-3'-induced IL10 production in C57BL/6 mouse treated 72 hrs before induction at 10 mg/kg, sc; assay type: functional; details: C57BL/6, sc, route subcutaneous
Summary of the method: (§1)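 Female C57BL/6 mice (n=3) received antagonist 10 mg/kg sc in the right flank. After 72 h, TLR9 agonist 0.25 mg/kg sc was given in the left flank. Serum was taken 2 h after agonist and cytokines/chemokines were measured by Luminex multiplex assay. Representative of at least three experiments.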

Mus musculus [5] = experiment: Inhibition of 5'-TCTGACRTTCT-X-TCTTRCAGTCT-3'-induced MCP1 production in C57BL/6 mouse treated 72 hrs before induction at 10 mg/kg, sc; assay type: functional; details: C57BL/6, sc, route subcutaneous; summary of the method: as §1
Mus musculus [6] = experiment: Inhibition of 5'-TCTGACRTTCT-X-TCTTRCAGTCT-3'-induced IL6 production in C57BL/6 mouse treated 72 hrs before induction at 10 mg/kg, sc; assay type: functional; details: C57BL/6, sc, route subcutaneous; summary of the method: as §1
Mus musculus [7] = experiment: Inhibition of 5'-UGCUGUUCUG-X-GUCUUGUCGU-5'-induced IL6 production in C57BL/6 mouse treated 72 hrs before induction at 10 mg/kg, sc; assay type: functional; details: C57BL/6, sc, route subcutaneous
Summary of the method: (§2)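 Female C57BL/6 mice, 6-8 weeks, n = 3, given antagonist 10 mg/kg sc in the right flank. After 72 h, agonist given sc in the left flank: TLR7/8 RNA agonist at 50 mg/kg or TLR9 agonist at 0.25 mg/kg. Serum collected 2 h after agonist by retro-orbital bleeding; cytokines/chemokines by mouse 20-plex Luminex bead assay.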

Mus musculus [8] = experiment: Inhibition of 5'-UGCUGUUCUG-X-GUCUUGUCGU-5'-induced KC production in C57BL/6 mouse treated 72 hrs before induction at 10 mg/kg, sc; assay type: functional; details: C57BL/6, sc, route subcutaneous; summary of the method: as §2
Mus musculus [9] = experiment: Inhibition of 5'-UGCUGUUCUG-X-GUCUUGUCGU-5'-induced MIG production in C57BL/6 mouse treated 72 hrs before induction at 10 mg/kg, sc; assay type: functional; details: C57BL/6, sc, route subcutaneous; summary of the method: as §2
Mus musculus [10] = experiment: Inhibition of 5'-TCTGACRTTCT-X-TCTTRCAGTCT-3'-induced IL12 production in C57BL/6 mouse treated 72 hrs before induction at 10 mg/kg, sc; assay type: functional; details: C57BL/6, sc, route subcutaneous; summary of the method: as §1
[11] = target: T1, Toll-like receptor 9 (Mus musculus); experiment: Antagonist activity at TLR9 in mouse J774 cells assessed as inhibition of 5'-TCTGACRTTCT-X-TCTTRCAGTCT-3'-induced NF-kappaB activation pretreated for 1 hr in presence of increasing levels of 5'-TCTGACRTTCT-X-TCTTRCAGTCT-3'; assay type: functional, cell-based
Summary of the method: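 Reversibility test: J774 cells were stimulated with varying doses of TLR9 agonist, with or without a fixed 10 µg/mL antagonist, for 1 h. Nuclear extracts were analysed for NF-κB by EMSA.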

[12] = target: T1, Toll-like receptor 9 (Mus musculus); experiment: Antagonist activity at mouse TLR9 expressed in HEK293 cells assessed as inhibition of 5'-TCTGACRTTCT-X-TCTTRCAGTCT-3'-induced NF-kappaB activation pretreated for 1 hr in presence of increasing levels of 5'-TCTGACRTTCT-X-TCTTRCAGTCT-3'; assay type: functional, cell-based
Summary of the method: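 In mouse TLR9-HEK293 cells with SEAP reporter, a fixed 10 µg/mL antagonist was combined with increasing TLR9 agonist concentrations for 18 h. Quanti-Blue SEAP read-out of NF-κB activity.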

[13] = target: T1, Toll-like receptor 9 (Mus musculus); experiment: Antagonist activity in mouse J774 cells assessed as inhibition of 5'-UGCUGUUCUG-X-GUCUUGUCGU-5'-induced NF-kappaB activation

- Activity [1]: inactive
- Activity [2]: Active
- Activity [11]: inactive
- Activity [12]: inactive
- Activity [13]: Dose-dependent effect
Compound: CO[C@@H]1[C@H](OP(=O)(S)OC[C@H]2O[C@@H](n3ccc(N)nc3=O)C[C@@H]2OP(=O)(S)OC[C@H]2O[C@@H](n3ccc4c(=O)[nH]c(N)nc43)C[C@@H]2OP(=O)(S)OC[C@H]2O[C@@H](n3cc(C)c(=O)[nH]c3=O)C[C@@H]2OP(=O)(S)OC[C@H]2O[C@@H](n3cc(C)c(=O)[nH]c3=O)C[C@@H]2OP(=O)(S)OC[C@H]2O[C@@H](n3ccc(N)nc3=O)C[C@@H]2OP(=O)(S)OC[C@H]2O[C@@H](n3cc(C)c(=O)[nH]c3=O)C[C@@H]2OP(=O)(S)OC[C@H]2O[C@@H](n3ccc(N)nc3=O)C[C@@H]2OP(=O)(S)OC[C@H]2O[C@@H](n3cc(C)c(=O)[nH]c3=O)C[C@@H]2OP(=O)(S)OC[C@H]2O[C@@H](n3cnc4c(=O)[nH]c(N)nc43)C[C@@H]2OP(=O)(S)OC[C@H]2O[C@@H](n3cc(C)c(=O)[nH]c3=O)C[C@@H]2O)[C@@H](COP(=O)(S)O[C@H]2[C@@H](OC)[C@H](n3cnc4c(=O)[nH]c(N)nc43)O[C@@H]2COP(=O)(S)O[C@H]2C[C@H](n3cc(C)c(=O)[nH]c3=O)O[C@@H]2COP(=O)(S)O[C@H]2C[C@H](n3ccc(N)nc3=O)O[C@@H]2COP(=O)(S)O[C@H]2C[C@H](n3cc(C)c(=O)[nH]c3=O)O[C@@H]2COP(=O)(S)O[C@H]2C[C@H](n3cnc4c(N)ncnc43)O[C@@H]2COP(=O)(S)O[C@H]2C[C@H](n3cc(C)c(=O)[nH]c3=O)O[C@@H]2COP(=O)(S)O[C@@H]2C[C@@H](n3ccc(N)nc3=O)O[C@H]2CO)O[C@H]1n1cnc2c(N)ncnc21 (stereo partly drawn)
- Activity (Mus musculus [3]): Active
- inhibition in vivo at 10 mg/kg (Mus musculus [4]): ≥ 50%
- inhibition in vivo at 10 mg/kg (Mus musculus [5]): ≥ 50%
- inhibition in vivo at 10 mg/kg (Mus musculus [6]): ≥ 50%
- inhibition in vivo at 10 mg/kg (Mus musculus [7]): ≥ 50%
- inhibition in vivo at 10 mg/kg (Mus musculus [8]): ≥ 50%
- inhibition in vivo at 10 mg/kg (Mus musculus [9]): ≥ 50%
- inhibition in vivo at 10 mg/kg (Mus musculus [10]): ≥ 50%
